# Screening results deposited in PubChem BioAssay by several laboratories.
# JMJD2C inh: blocks human GASC-1 demethylase activity; actives 0.069% (n = 330,000); Q9H3R0; GST-JMJD2C(1-420) H3K9me3 demethylation, DELFIA europium; inhibition, % at 2.35 µM;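 active = more than half of a compound's replicate wells show inhibition beyond 50%, single wells judged on their own value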;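 note: signal counts dimethyl H3K9 product captured on neutravidin plate; 0% = median of DMSO wells and 100% = 0.3 times that DMSO median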
# Target sequence (Q9H3R0 1-420 limits assumed): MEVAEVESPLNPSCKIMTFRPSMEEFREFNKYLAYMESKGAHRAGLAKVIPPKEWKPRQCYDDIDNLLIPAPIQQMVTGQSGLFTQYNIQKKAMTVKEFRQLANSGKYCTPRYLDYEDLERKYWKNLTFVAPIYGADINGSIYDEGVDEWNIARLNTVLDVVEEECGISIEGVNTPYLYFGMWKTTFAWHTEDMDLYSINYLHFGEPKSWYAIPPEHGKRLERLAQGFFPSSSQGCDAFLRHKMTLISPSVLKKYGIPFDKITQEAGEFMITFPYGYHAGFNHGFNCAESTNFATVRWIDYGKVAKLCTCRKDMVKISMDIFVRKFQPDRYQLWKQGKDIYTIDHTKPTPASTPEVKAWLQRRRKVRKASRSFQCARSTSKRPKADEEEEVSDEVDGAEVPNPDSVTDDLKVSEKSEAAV
# m5-HT2A agonist: activates the mouse 5-HT2A serotonin receptor; P35363; CHO-K1 mHTR2A beta-arrestin complementation, luminescence; percent of 30 µM serotonin response; activation, % at 7.6 µM; actives 0.66% (n = 360,000); AID 624169;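 active = activation above a run cutoff, the mean activation of all tested compounds plus 3 SD, cut at about 14% in these data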;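 note: 0% = plate median of compound wells and 100% = 30 µM serotonin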
# PP1 inh: blocks human PP1-alpha phosphatase, a PP5 counter-screen | AID 2235 | purified PP1alpha, OMFP fluorescence | actives 0.9% (n = 320,000) | inhibition, % at 6.7 µM | P62136;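 active = inhibition above the mean inhibition of all tested compounds plus 3 SD, computed separately for each screening campaign, cut at about 15% in these data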
# PP5 inh: inhibitors of human protein phosphatase 5 (PP5) | actives 0.18% (n = 320,000) | AID 1987 | purified PP5c, OMFP substrate fluorescence | inhibition, % at 6.7 µM;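 active = inhibition above the campaign's mean inhibition across all tested compounds plus 3 SD, cut at about 9.5% in these data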;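 note: 0% = DMSO only and 100% = 100 µM cantharidin control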
# T cell modulator: T cell immune modulators affecting CD8 T cell-vesicle binding; AID 2052; actives 0.068% (n = 330,000); response (vesicle binding), % at 7 µM; 2C CD8+ T cell-vesicle binding, flow cytometry; active compounds read low;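 active = response, share of CD8 T cells binding vesicles, and their 90th percentile fluorescence all below set limits, cut at about 80% in these data, passing the limit was not always enough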;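 note: values below 100% mean blocked vesicle binding to the CD8+ T cells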
#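 Assay system: 2C TCR transgenic mouse naive CD8+ T cells, MACS-purified | Read-out: CD8+ gate FL2 mean fluorescence as % of same-row positive control | Signal: High-throughput flow cytometry with anti-B7-1 and anti-CD8 staining | Timing: Binding step 1.5 h, 37 °C, antibody labelling 20 min, ice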
# PP1 inh confirm: confirmation of human PP1 phosphatase inhibitors; shares compounds with PP1 inh; purified PP1alpha, OMFP substrate fluorescence; inhibition, % at 6.7 µM; actives 52% (n = 1,900); AID 2358;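 active = mean PP1 inhibition above a set limit taken from the earlier primary screen, cut at about 15% in these data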
# PP5 inh counter: counter-screen for PP1 inhibitors: human PP5 phosphatase inhibition; inhibition, % at 6.7 µM; actives 4% (n = 1,900); AID 2360; purified PP5c, OMFP fluorescence; shares compounds with PP1 inh;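 active = mean PP5 inhibition over triplicate wells above about 9.5% taken from the earlier PP1 screen, limit read from the data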
# * marks the source's active call; other numbers are inactive results; . = no result given. Hits are enriched below; roughly 1.7% of the tested compounds scored in any of these assays.
SMILES,JMJD2C inh,m5-HT2A agonist,PP1 inh,PP5 inh,T cell modulator,PP1 inh confirm,PP5 inh counter
CCOC(=O)c1c(NC(=O)C2C3CCC(O3)C2C(=O)O)sc(C)c1-c1ccc(C)cc1 (configuration not stated),-13.2,-4.1,19.9*,32.7*,265.1,13.3,13.3*
CC1CCN(C(=O)Cn2nc(C(F)(F)F)c3c2CCCC3)CC1,-1.9,7.7,34.2*,-2.0,329.6,-3.5,-3.9
COc1ccc(NC(C)=O)cc1S(=O)(=O)Nc1ccc2c(c1)OCCO2,-5.5,3.2,-1.3,3.3,211.5,.,.
COc1ccc(/C=C/c2ccc3c(Br)ccc(O)c3n2)cc1,-6.9,2.1,22.3*,0.9,267.0,19.1*,-6.0
COc1cnc(N(C)C)nc1Sc1ccc(Cl)cc1,3.5,-8.7,0.8,2.4,220.0,.,.
CN(C)c1ccc(N=Cc2ccco2)cc1,10.7,-2.0,18.0*,1.0,297.4,10.5,3.3
Cc1ccc(CSCC2Nc3ccc(C(=O)N4CCN(c5cccc(C)c5)C(C)C4)cc3NC2=O)cc1 (configuration not stated),4.8,.,18.7*,0.9,345.5,29.1*,-5.7
O=C(c1ccc2c(c1)OCO2)N1CCC2(CC1)Oc1ccc(F)cc1C(=O)C21CC(c2ccccc2)=NO1 (configuration not stated),13.3,3.9,6.8,6.3,439.2,.,.
Cc1ccc(C2C(/C=C3/SC(=S)NC3=O)=C(c3cccs3)Oc3ccccc32)cc1 (configuration not stated),2.0,-2.0,31.1*,3.2,594.0,21.7*,-6.2
Cc1c(/C=N/n2cnnc2)c2ccccc2n1CCOc1ccc(Cl)cc1,-23.7,-6.4,28.6*,3.5,224.8,4.0,-3.4
COc1ccc(-n2c(CNC(=O)COc3ccccc3)n[nH]c2=S)cc1,1.8,-1.7,-1.8,1.8,146.6,.,.
O=C(O)C1=NN(c2ccccc2)C(=O)C1,-5.2,0.5,28.7*,-3.1,97.0,-2.8,-4.4
Cc1ccc(CCNC(=O)CCCn2nc(C)c3c(C)n(-c4ccc(C)cc4)nc3c2=O)cc1,16.8,-7.2,-2.8,-0.6,407.3,.,.
CCc1nnc(NC(=O)C2CCCN(S(=O)(=O)c3ccc(OC)cc3)C2)s1 (configuration not stated),-10.1,-2.5,2.2,1.2,270.4,.,.
Cc1ccc2nc(NC(=O)COC(=O)CSc3nc(C)cc(C)n3)sc2c1,2.2,-0.2,-1.6,-0.4,502.4,.,.
COc1cc(/C=N/Nc2nc(Nc3ccccc3)nc(-n3nc(C)cc3C)n2)cc(OC)c1OC,-11.4,3.2,24.2*,6.2,119.2,34.5*,3.1
CC1(C)CC(=O)C(C(=O)c2ccccc2)C(=O)C1Cl (configuration not stated),7.8,-0.7,-0.2,-0.3,421.3,.,.
COc1cnc(-c2ccccn2)nc1Sc1ccc(Cl)cc1,-11.5,-1.5,34.9*,2.2,936.3,45.6*,1.1
O=C(Cc1ccccc1)N[C@@H]1c2ccccc2CC[C@@H]1OCc1ccccc1,.,0.8,.,.,.,.,.
COc1cc(/C=C2\C(=N)N3N=C(S(C)(=O)=O)SC3=NC2=O)cc(OC)c1OCCOc1ccccc1C,13.9,-1.2,29.8*,8.0,172.7,11.4,-1.1
Cc1cnc(C(=O)N2CCN(S(=O)(=O)c3ccc(F)c(F)c3F)CC2)cn1,3.1,6.1,.,.,354.9,.,.
CCOC(=O)c1sc(-n2[nH]c(C)cc2=O)nc1C,-2.3,-2.2,19.0*,-0.2,143.4,0.6,9.2
NC(=O)CC(NC(=O)c1ccc(Br)cc1)c1ccc(N2CCCCCCC2)c([N+](=O)[O-])c1 (configuration not stated),-16.1,-17.1,7.0,6.2,267.8,.,.
C[C@@H]1CN([C@H](C)CO)C(=O)c2cccc(NS(=O)(=O)c3ccccc3)c2O[C@H]1CN(C)C,39.4,0.6,.,.,181.3,.,.
Oc1cccc2cc3cccc(O)c3c(O)c12,2.7,-0.7,34.7*,-1.0,480.1,23.6*,-3.2
